pKd: −log10 of the molar value.

Assay [1] in a line: Binding affinity to FAM-labeled 5'-biotin-d [GCGTCCACCCTCCCTGCCCCGCCGCCCCCCCITCTCCCAGC]-3' i-motif DNA (unknown origin) by microscale thermophoresis assay. Put shortly:
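Microscale thermophoresis with DNA held constant at 1 µM. Compound serially diluted 3:4 from 10 µM over 12 points. Samples run in standard glass capillaries with LED and laser power both at 20%. KD derived by fitting.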
In general terms: Microscale thermophoresis detects binding through changes in fluorescence in a small temperature gradient.

Assay [2] concerns Quadruplex DNA. Briefly: Binding affinity to 5'-biotin-d [GCTGGGAGAAGGGGGGGCGGCGGGGCAGGGAGGGTGGACGC]-3' G4-quadruplex DNA (unknown origin) assessed as change in melting temperature at 10 uM by CD spectroscopy. The format is nucleic-acid assay. In outline: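 Oligomer 2 µM in Tris-HCl pH 7.4, annealed (95 °C for 5 min, slow cooling, 4 °C overnight). Ligand 10 µM. CD ellipticity followed at 263 nm over 25–95 °C; ΔTm taken against DNA alone.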

Assay [3] concerns Quadruplex DNA. Description: Binding affinity to 5'-biotin-d [GCTGGGAGAAGGGGGGGCGGCGGGGCAGGGAGGGTGGACGC]-3' G4-quadruplex DNA (unknown origin) assessed as decrease in positive peak by CD spectroscopy. The settings on record: dose 2-10 equiv. The class given is nucleic-acid assay. In outline: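 CD spectra: oligomers at 2 μM final, in BPES pH 5.5 (i-motif) or Tris-HCl pH 7.4 (G-quadruplex). Samples were annealed (95 °C 5 min, slow cool, 4 °C overnight), then titrated with increasing compound. Spectra were recorded at 25 °C over 230–330 nm in a 1 mm cuvette, buffer-subtracted, averaged and smoothed.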

For assay [4], the system named is MCF7. Briefly: Antitumour activity against human MCF7 cells xenografted in ip dosed nude BALB/c mouse assessed as tumour growth inhibition administered for 34 days. The format is functional, organism-based. Particulars: dose 2.5-10 mg/kg, time 34.0 day. (A xenograft is tissue or cells of one species grown in another, often human tumour cells in immunodeficient mice.)

Assay [5] has as its system MCF7. Description: Induction apoptosis in human MCF7 cells assessed as viable cells at 5 uM incubated for 24 hrs by Annexin-FTTC/PI staining based flow cytometric analysis (reference value: 99.7%). The settings on record: read-out: Activity. The format is functional. A general note: In flow cytometry, cells or beads pass a laser one at a time.

As for `Cc1ccc2c(c1)c(=O)c1cc(C(=O)NCCCN(C)CCCN3C(=O)c4cccc5c(N6CCN(C)CC6)ccc(c45)C3=O)ccc1n2-c1ccc(C(=O)NCCCN(C)CCCN2C(=O)c3cccc4c(N5CCN(C)CC5)ccc(c34)C2=O)cc1`, the pKd (commonly the negative decadic logarithm of the Kd, by convention in mol/L) in assay [1] was 5.34. Also, the ΔTm (in general, the change in melting temperature against a reference sample) with Quadruplex DNA [2] was > 20 °C. In addition, the Activity entry with Quadruplex DNA [3] and in the assay with MCF7 [4] was “Dose-dependent effect” each time. Further, in the assay with MCF7 [5], the viability at 5 µM amounted to 13%.

Source of the values: ChEMBL document CHEMBL4715918, “Syntheses and evaluation of acridone-naphthalimide derivatives for regulating oncogene PDGFR-β expression” (Bioorg Med Chem, 2021).
